{"source": "ChEMBL document CHEMBL1165943", "about": "“Design and synthesis of new anticancer pyrimidines with multiple-kinase inhibitory effect” (Bioorg Med Chem, 2010)", "type_in_all_cases": "functional", "key": {"HL-60(TB)": {"test_system": "HL-60(TB)", "test": "Cytotoxicity against human HL-60(TB) cells assessed as cell growth at 10 uM", "settings": "Homo sapiens, HL-60; read-out: Activity", "procedure,_shortened": "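Single-concentration 10 µM screen of HL-60(TB) within the 60-line panel, grown in RPMI 1640 with 5% FBS. The drug from DMSO stock is incubated 48 h at 37 °C, settled cells are TCA-fixed and SRB-stained, and absorbance is read at 515 nm. Percent growth is reported, and inhibition % is taken as 100 minus growth %.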"}, "K562": {"test_system": "K562", "test": "Cytotoxicity against human K562 cells assessed as cell growth at 10 uM", "settings": "Homo sapiens, K562; read-out: Activity", "procedure,_shortened": "(§1)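 Single-dose screen at 10 μM across the 60-cell-line panel. Cells grown in RPMI 1640 with 5% FBS and 2 mM L-glutamine, seeded at 5,000–40,000 cells/well according to doubling time, and treated 24 h later. Exposure lasted 48 h at 37 °C, 5% CO₂. Adherent cells were fixed with cold TCA, suspension cells were fixed settled, and both were stained with SRB and read at 515 nm. Growth % was recorded, with inhibition % = 100 − growth %.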"}, "SR": {"test_system": "SR", "test": "Cytotoxicity against human SR cells assessed as cell growth at 10 uM", "settings": "Homo sapiens, SR; read-out: Activity", "procedure,_shortened": "as §1"}, "EKVX": {"test_system": "EKVX", "test": "Cytotoxicity against human EKVX cells assessed as cell growth at 10 uM", "settings": "Homo sapiens, EKVX; read-out: Activity", "procedure,_shortened": "(§2)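 Single-concentration screen at 10 μM across the 60-cell-line panel (nine tissue types); growth percentage recorded per cell line, with inhibition taken as 100 minus growth percentage.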"}, "HOP-62": {"test_system": "HOP-62", "test": "Cytotoxicity against human HOP62 cells assessed as cell growth at 10 uM", "settings": "Homo sapiens, HOP-62; read-out: Activity", "procedure,_shortened": "as §2"}, "NCI-H226": {"test_system": "NCI-H226", "test": "Cytotoxicity against human NCI-H226 cells assessed as cell growth at 10 uM", "settings": "Homo sapiens, NCI-H226; read-out: Activity", "procedure,_shortened": "as §1"}, "NCI-H23": {"test_system": "NCI-H23", "test": "Cytotoxicity against human NCI-H23 cells assessed as cell growth at 10 uM", "settings": "Homo sapiens, NCI-H23; read-out: Activity", "procedure,_shortened": "as §1"}, "NCI-H460": {"test_system": "NCI-H460", "test": "Cytotoxicity against human NCI-H460 cells assessed as cell growth at 10 uM", "settings": "Homo sapiens, NCI-H460; read-out: Activity", "procedure,_shortened": "as §1"}, "NCI-H522": {"test_system": "NCI-H522", "test": "Cytotoxicity against human NCI-H522 cells assessed as cell growth at 10 uM", "settings": "Homo sapiens, NCI-H522; read-out: Activity", "procedure,_shortened": "as §1"}, "COLO 205": {"test_system": "COLO 205", "test": "Cytotoxicity against human COLO205 cells assessed as cell growth at 10 uM", "settings": "Homo sapiens, COLO 205; read-out: Activity", "procedure,_shortened": "as §2"}, "HCT-116": {"test_system": "HCT-116", "test": "Cytotoxicity against human HCT116 cells assessed as cell growth at 10 uM", "settings": "Homo sapiens, HCT-116; read-out: Activity", "procedure,_shortened": "as §2"}, "HT-29": {"test_system": "HT-29", "test": "Cytotoxicity against human HT-29 cells assessed as cell growth at 10 uM", "settings": "Homo sapiens, HT-29; read-out: Activity", "procedure,_shortened": "as §2"}, "SW-620": {"test_system": "SW-620", "test": "Cytotoxicity against human SW620 cells assessed as cell growth at 10 uM", "settings": "Homo sapiens, SW-620; read-out: Activity", "procedure,_shortened": "as §1"}, "SF-295": {"test_system": "SF-295", "test": "Cytotoxicity against human SF295 cells assessed as cell growth at 10 uM", "settings": "Homo sapiens, SF-295; read-out: Activity", "procedure,_shortened": "as §1"}, "SF-539": {"test_system": "SF-539", "test": "Cytotoxicity against human SF539 cells assessed as cell growth at 10 uM", "settings": "Homo sapiens, SF-539; read-out: Activity", "procedure,_shortened": "as §1"}, "SNB-75": {"test_system": "SNB-75", "test": "Cytotoxicity against human SNB75 cells assessed as cell growth at 10 uM", "settings": "Homo sapiens, SNB-75; read-out: Activity", "procedure,_shortened": "as §1"}, "U-251": {"test_system": "U-251", "test": "Cytotoxicity against human U251 cells assessed as cell growth at 10 uM", "settings": "Homo sapiens, U-251; read-out: Activity", "procedure,_shortened": "as §1"}, "M14": {"test_system": "M14", "test": "Cytotoxicity against human M14 cells assessed as cell growth at 10 uM", "settings": "Homo sapiens, M14; read-out: Activity", "procedure,_shortened": "as §1"}, "SK-MEL-2": {"test_system": "SK-MEL-2", "test": "Cytotoxicity against human SK-MEL-2 cells assessed as cell growth at 10 uM", "settings": "Homo sapiens, SK-MEL-2; read-out: Activity", "procedure,_shortened": "as §1"}, "SK-MEL-5": {"test_system": "SK-MEL-5", "test": "Cytotoxicity against human SK-MEL-5 cells assessed as cell growth at 10 uM", "settings": "Homo sapiens, SK-MEL-5; read-out: Activity", "procedure,_shortened": "as §1"}, "UACC-257": {"test_system": "UACC-257", "test": "Cytotoxicity against human UACC257 cells assessed as cell growth at 10 uM", "settings": "Homo sapiens, UACC-257; read-out: Activity", "procedure,_shortened": "as §1"}, "IGROV-1": {"test_system": "IGROV-1", "test": "Cytotoxicity against human IGROV1 cells assessed as cell growth at 10 uM", "settings": "Homo sapiens, IGROV-1; read-out: Activity", "procedure,_shortened": "as §1"}, "OVCAR-3": {"test_system": "OVCAR-3", "test": "Cytotoxicity against human OVCAR-3 cells assessed as cell growth at 10 uM", "settings": "Homo sapiens, OVCAR-3; read-out: Activity", "procedure,_shortened": "as §1"}, "OVCAR-5": {"test_system": "OVCAR-5", "test": "Cytotoxicity against human OVCAR5 cells assessed as cell growth at 10 uM", "settings": "Homo sapiens, OVCAR-5; read-out: Activity", "procedure,_shortened": "as §1"}, "NCI/ADR-RES": {"test_system": "NCI/ADR-RES", "test": "Cytotoxicity against human NCI/ADR-RES cells assessed as cell growth at 10 uM", "settings": "Homo sapiens, NCI/ADR-RES; read-out: Activity", "procedure,_shortened": "as §1"}, "SK-OV-3": {"test_system": "SK-OV-3", "test": "Cytotoxicity against human SKOV3 cells assessed as cell growth at 10 uM", "settings": "Homo sapiens, SK-OV-3; read-out: Activity", "procedure,_shortened": "as §1"}, "786-0": {"test_system": "786-0", "test": "Cytotoxicity against human 786-0 cells assessed as cell growth at 10 uM", "settings": "Homo sapiens, 786-0; read-out: Activity", "procedure,_shortened": "as §2"}, "A498": {"test_system": "A498", "test": "Cytotoxicity against human A498 cells assessed as cell growth at 10 uM", "settings": "Homo sapiens, A498; read-out: Activity", "procedure,_shortened": "as §2"}, "ACHN": {"test_system": "ACHN", "test": "Cytotoxicity against human ACHN cells assessed as cell growth at 10 uM", "settings": "Homo sapiens, ACHN; read-out: Activity", "procedure,_shortened": "as §2"}, "CAKI-1": {"test_system": "CAKI-1", "test": "Cytotoxicity against human Caki1 cells assessed as cell growth at 10 uM", "settings": "Homo sapiens, CAKI-1; read-out: Activity", "procedure,_shortened": "as §2"}, "TK-10": {"test_system": "TK-10", "test": "Cytotoxicity against human TK10 cells assessed as cell growth at 10 uM", "settings": "Homo sapiens, TK-10; read-out: Activity", "procedure,_shortened": "as §1"}, "UO-31": {"test_system": "UO-31", "test": "Cytotoxicity against human UO31 cells assessed as cell growth at 10 uM", "settings": "Homo sapiens, UO-31; read-out: Activity", "procedure,_shortened": "as §1"}, "PC-3": {"test_system": "PC-3", "test": "Cytotoxicity against human PC3 cells assessed as cell growth at 10 uM", "settings": "Homo sapiens, PC-3; read-out: Activity", "procedure,_shortened": "as §1"}, "DU-145": {"test_system": "DU-145", "test": "Cytotoxicity against human DU145 cells assessed as cell growth at 10 uM", "settings": "Homo sapiens, DU-145; read-out: Activity", "procedure,_shortened": "as §2"}, "T47D": {"test_system": "T47D", "test": "Cytotoxicity against human T47D cells assessed as cell growth at 10 uM", "settings": "Homo sapiens, T47D; read-out: Activity", "procedure,_shortened": "as §1"}, "MDA-MB-468": {"test_system": "MDA-MB-468", "test": "Cytotoxicity against human MDA-MB-468 cells assessed as cell growth at 10 uM", "settings": "Homo sapiens, MDA-MB-468; read-out: Activity", "procedure,_shortened": "as §1"}, "[1]": {"test": "Growth inhibition of human NCI60 cells at 10 uM after 48 hrs by sulforhodamine B assay relative to control", "settings": "Homo sapiens, NCI60, 48 h; read-out: GI", "procedure,_shortened": "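Single 10 µM dose across the 60-line panel for 48 h, with the same culture, TCA fixation and SRB 515 nm read-out. Inhibition % = 100 − growth %, given as the mean over the 60 cell lines.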"}}}
{"molecule": "CC(=O)c1ccc(-c2ccc(-c3ccnc(Nc4cc(C(F)(F)F)cc(C(F)(F)F)c4)n3)cn2)cc1", "values": [{"measurement": "growth at 10 µM", "setting": "HL-60(TB)", "result": 107, "unit": "%"}, {"measurement": "growth at 10 µM", "setting": "K562", "result": 98.5, "unit": "%"}, {"measurement": "growth at 10 µM", "setting": "SR", "result": 96.5, "unit": "%"}, {"measurement": "growth at 10 µM", "setting": "EKVX", "result": 113, "unit": "%"}, {"measurement": "growth at 10 µM", "setting": "HOP-62", "result": 112, "unit": "%"}, {"measurement": "growth at 10 µM", "setting": "NCI-H226", "result": 100, "unit": "%"}, {"measurement": "growth at 10 µM", "setting": "NCI-H23", "result": 96.5, "unit": "%"}, {"measurement": "growth at 10 µM", "setting": "NCI-H460", "result": 106, "unit": "%"}, {"measurement": "growth at 10 µM", "setting": "NCI-H522", "result": 102, "unit": "%"}, {"measurement": "growth at 10 µM", "setting": "COLO 205", "result": 110, "unit": "%"}, {"measurement": "growth at 10 µM", "setting": "HCT-116", "result": 92.9, "unit": "%"}, {"measurement": "growth at 10 µM", "setting": "HT-29", "result": 105, "unit": "%"}, {"measurement": "growth at 10 µM", "setting": "SW-620", "result": 109, "unit": "%"}, {"measurement": "growth at 10 µM", "setting": "SF-295", "result": 110, "unit": "%"}, {"measurement": "growth at 10 µM", "setting": "SF-539", "result": 89.7, "unit": "%"}, {"measurement": "growth at 10 µM", "setting": "SNB-75", "result": 78.3, "unit": "%"}, {"measurement": "growth at 10 µM", "setting": "U-251", "result": 101, "unit": "%"}, {"measurement": "growth at 10 µM", "setting": "M14", "result": 109, "unit": "%"}, {"measurement": "growth at 10 µM", "setting": "SK-MEL-2", "result": 104, "unit": "%"}, {"measurement": "growth at 10 µM", "setting": "SK-MEL-5", "result": 101, "unit": "%"}, {"measurement": "growth at 10 µM", "setting": "UACC-257", "result": 102, "unit": "%"}, {"measurement": "growth at 10 µM", "setting": "IGROV-1", "result": 99.7, "unit": "%"}, {"measurement": "growth at 10 µM", "setting": "OVCAR-3", "result": 119, "unit": "%"}, {"measurement": "growth at 10 µM", "setting": "OVCAR-5", "result": 109, "unit": "%"}, {"measurement": "growth at 10 µM", "setting": "NCI/ADR-RES", "result": 103, "unit": "%"}, {"measurement": "growth at 10 µM", "setting": "SK-OV-3", "result": 93.5, "unit": "%"}, {"measurement": "growth at 10 µM", "setting": "786-0", "result": 105, "unit": "%"}, {"measurement": "growth at 10 µM", "setting": "A498", "result": 97.4, "unit": "%"}, {"measurement": "growth at 10 µM", "setting": "ACHN", "result": 103, "unit": "%"}, {"measurement": "growth at 10 µM", "setting": "CAKI-1", "result": 97.4, "unit": "%"}, {"measurement": "growth at 10 µM", "setting": "TK-10", "result": 106, "unit": "%"}, {"measurement": "growth at 10 µM", "setting": "UO-31", "result": 79.3, "unit": "%"}, {"measurement": "growth at 10 µM", "setting": "PC-3", "result": 89.8, "unit": "%"}, {"measurement": "growth at 10 µM", "setting": "DU-145", "result": 114, "unit": "%"}, {"measurement": "growth at 10 µM", "setting": "T47D", "result": 91.6, "unit": "%"}, {"measurement": "growth at 10 µM", "setting": "MDA-MB-468", "result": 106, "unit": "%"}, {"measurement": "inhibition of growth at 10 µM", "setting": "[1]", "result": -2.21, "unit": "%"}]}
